Measurements taken from ChEMBL document CHEMBL4513216, “Probing the Open Global Health Chemical Diversity Library for Multistage-Active Starting Points for Next-Generation Antimalarials” (ACS Infect Dis, 2020).

Experiment: Toxicity liver stage against HepG2, at 10uM
Type: cell-based
Set-up: test concentration 10 uM, cell line HepG2-A16-CD81EGFP
Conditions: human, HepG2-A16-CD81EGFP cells; read-out: INHIBITION
Method in brief: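 Uninfected HepG2-A16-CD81EGFP cells, 3 × 10^3 per well, 1536-well, plated on prespotted compound at 10 μM final, parasite-free screening media added to match infected plates; puromycin 10 μM positive, DMSO 0.5% negative; run in parallel with 48 h PbLuc assay at 37 °C, 5% CO2; viability by CellTiter-Glo luminescence, normalized to controls.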

| Structure (SMILES) | cytotoxicity at 10 µM [%] |
| --- | --- |
| CN(CCCc1cc(-c2ccc(F)cc2)n(C)n1)CC(N)=O | -8.71 |
| CN(Cc1ccc(Br)s1)Cn1nc(-c2ccccc2)oc1=O | 4.86 |
| COc1c(CNC(C)C(=O)NC2CCCC2)c(C(C)C)nn1C (stereo unspecified) | -1.08 |
| Cc1nn(C)c(C)c1OCC(=O)NCC(O)Cc1ccccc1 (stereo unspecified) | -3.81 |
| CC(C)(C)C(NC(=O)CCCS(C)(=O)=O)c1ccc(F)cc1F (stereo unspecified) | 8.87 |
| CC(C)CN(CC(=O)O)C(=O)c1ccc(F)cc1 | -2.83 |
| CN(C)Cc1nn(C)c2c1CN(C(=O)c1cccc(C#N)c1)C2 | 7.38 |
| CC(O)CN1CCN(Cc2csc(-c3ncccn3)n2)CC1 (stereo unspecified) | 5.4 |
| Cc1cc(CN2CCC(CNC(=O)c3cnc(C)nc3C)C2)[nH]n1 (stereo unspecified) | -140 |
| O=C1C[C@@H]2CC[C@H](CN1)N2C(=O)Cc1ccsc1 | 1.6 |
| Cc1nc(O)cc(CCNc2nc(N(C)C)nc(C)c2C)n1 | -3.03 |
| COc1cccc(CN2CCC3(CCN(c4ncc(F)cn4)CC3)C2)c1 | -0.664 |
| O=C(O)C1(n2cccn2)CCN(c2nc(-c3ccccc3)no2)CC1 | 7.47 |
| COc1ccccc1OCc1cc(C(=O)N2CCC(C(C)O)CC2)n[nH]1 (stereo unspecified) | 0.127 |
| NCC1(c2cccc(C(F)(F)F)c2)CCC1 | -4.27 |
| O=C(CC1CCc2ccccc21)N1CCC(O)(c2cccnc2)CC1 (stereo unspecified) | 7.19 |
| CN(C)C(=O)CN1CCC2(CCCN(c3ncc(F)cn3)C2)C1=O (stereo unspecified) | 9.51 |
| Cc1cccc(C(=O)N2CCc3c(COCC4CC4)cncc3C2)n1 | -80.1 |
| CC(C)c1nn(C)c(N(C)C)c1CNCc1cccnc1N(C)C | -8.66 |
| Cc1nc(C2CCCN(C(=O)c3cnc(C)s3)C2)no1 (stereo unspecified) | 4.31 |
| Cc1csc(N2CCCN(C(=O)c3nccnc3N)CC2)n1 | -2.42 |
| CC(C)c1nnc(N2C[C@H]3CC[C@@H](C2)N(Cc2ccccc2)C3)s1 | -3.86 |
| CCN(CC)CC1CN(CCc2ccccc2)Cc2nccn2C1 (stereo unspecified) | -9.61 |

| Structure (SMILES) | cytotoxicity at 10 µM [%] |
| --- | --- |
| Cc1nn(C)c(=O)c2nn(-c3ccc(Cl)cc3)c(C)c12 | -4.18 |
| O=C(O)Cn1ccc(=O)c2ccc(Cl)cc21 | -7.76 |
| COc1cccc(Cc2nc3c([nH]2)CC(C)(C)CNC3=O)c1OC | -2.88 |
| N#CCCN(c1ccccc1)S(=O)(=O)CC1CCCCO1 (stereo unspecified) | -4.69 |
| CCC(C)NC(=O)c1ccn(COc2ccccc2Cl)n1 (stereo unspecified) | 5.75 |
| COc1c(C2CCCN2Cc2cc(C)no2)c(C)nn1C (stereo unspecified) | -7.25 |
| O=C(NC1CC1)[C@H]1CC[C@@H]2[C@@H](CCN2c2ncc(F)cn2)O1 | -1.65 |
| CC(C)c1ncc(CN2CCC(O)(c3ccccc3F)CC2)cn1 | -0.882 |
| O=C(NCCCN1CCOCC1)c1ccc(-n2ccc3ccccc32)s1 | -3.42 |
| Cc1ccc(C)c(CSc2nnc([C@@H](N)C(C)C)o2)c1 | 5.95 |
| CCc1nnc(CN(C)c2nccc(N3CCCC(O)C3)n2)o1 (stereo unspecified) | -4.68 |
| Cc1nccn1-c1cccc(C2CCCN2S(=O)(=O)c2cn(C)cn2)n1 (stereo unspecified) | 7.99 |
| Cc1cc(C)n(CC2CCCN2CCS(=O)(=O)c2ccccc2)n1 (stereo unspecified) | -7.23 |
| Cc1ncsc1C(=O)NCCSCCCO | -11.3 |
| CCn1c(CC2CCN(C(=O)C3CNCCO3)CC2)nn(C)c1=O (stereo unspecified) | 2.14 |
| O=C(CCCn1cncn1)N1CCCCC1c1nccs1 (stereo unspecified) | 8.6 |
| CC(C)C(=O)NCCc1cc2nc(-c3ccncc3)ccn2n1 | 4.94 |
| Cc1nc[nH]c1CN1CCn2nc(CN3Cc4ccccc4C3)cc2C1 | 3.79 |
| O=C(NC1CCCN(c2ncccn2)C1)c1cn2ccccc2n1 (stereo unspecified) | -4.38 |
| O=C(NCCNc1ncccn1)N1CCCC1c1ccc(F)cc1 (stereo unspecified) | 0.932 |
| Cn1ncc2c(=O)[nH]c(CN3CCC(Cc4ccccc4)CC3)nc21 | -2.28 |
| N#Cc1c(F)cccc1N1CCN(S(=O)(=O)c2cccs2)CC1 | 14.2 |
| CC(C)Nc1n[nH]c2nc(C3CCN(C(=O)c4ccccn4)C3)ccc12 (stereo unspecified) | 17 |

| Structure (SMILES) | cytotoxicity at 10 µM [%] |
| --- | --- |
| Cc1noc(CCNS(=O)(=O)N2CCCC2c2ccco2)n1 (stereo unspecified) | -6.43 |
| COCCN(Cc1nccs1)C(=O)c1cc(-c2ccc(C)o2)n[nH]1 | 6.23 |
| CN(C)C(=O)CN1CCCC(c2cncc(-c3cccc(Cl)c3)n2)C1 (stereo unspecified) | 24 |
| CCn1cc(S(=O)(=O)N2CCC(C)Sc3ccccc32)cn1 (stereo unspecified) | 3.34 |
| COc1ccc(-n2c(COC(C)C)n[nH]c2=O)cc1 | 3.45 |
| CCC(=O)c1ccc(OCC(=O)NC(C)c2ncnn2CC)cc1 (stereo unspecified) | 1.9 |
| CCN1CC(C(=O)NCc2nc(C3CCCCC3)no2)CC1=O (stereo unspecified) | -3.68 |
| CN(CCc1ccccn1)C(=O)c1cccs1 | 3.45 |
| CCN(CC)CCCNc1nccc(-c2cn(C)nc2C)n1 | -2.92 |
| COc1cc(N2CC[C@H](O)[C@@H]2Cc2ccccc2)ncn1 | -75 |
| Cc1nnc(N2CC[C@H]3C[C@H](C(=O)N(C)C)O[C@@H]3C2)s1 | -80.9 |
| O=C(c1ccc(-n2cccn2)nc1)N1CCC(c2ccc(O)cc2)CC1 | 11.7 |
| OC(CNCCn1cccn1)c1ccc2c(c1)OCCO2 (stereo unspecified) | -0.361 |
| C1CCN(CCN2CCCCC2C2OCCO2)CC1 (stereo unspecified) | 3.19 |
| O=C(CCn1cc(Cl)cn1)N1CCC2(CC1)[C@H](O)C[C@@H]2OCCO | 19.6 |
| COCc1nn(C(C)C)c2c1CCN(Cc1cccs1)C2 | -9.55 |
| CC(=O)N1CCN(c2cc(C3CCNCC3)ccn2)CC1 | 6.91 |
| Oc1ccccc1CN1CCCCCC1c1cccs1 (stereo unspecified) | -3.2 |
| COc1ccc(S(=O)(=O)NC(=O)COc2ccc3c(c2)CCC3)cc1 | -6.72 |
| CCc1c(C)nc(N)nc1N1CCCC(c2nc(CCOC)no2)C1 (stereo unspecified) | 31.5 |
| Cc1ccc(C(CNC(=O)NCc2ccccn2)N2CCOCC2)o1 (stereo unspecified) | -14.9 |
| Cc1csc(N2CCN(CC(=O)NCc3ccccn3)CC2C)n1 (stereo unspecified) | -4.04 |
| Cc1nc(CNC(C(=O)N2CCOCC2)C(C)C)no1 (stereo unspecified) | 5.76 |

| Structure (SMILES) | cytotoxicity at 10 µM [%] |
| --- | --- |
| COc1ncnc(N)c1CNCCOc1ccccc1Cl | 6.24 |
| Cc1ccc(CN(C)Cc2nc3c(cnn3C)c(=O)[nH]2)c(C)c1 | 0.403 |
| Cc1cncc(C2CCN(Cc3ccc(S(C)(=O)=O)cc3)CC2)n1 | -1.03 |
| Cn1c(CN2CCOC(CNc3cccnn3)C2)nnc1C1CC1 (stereo unspecified) | 5.18 |
| Cn1cc(CN2CCn3cc(CNC(=O)CC4CC4)nc3C2)cn1 | -83.3 |
| O=C(c1cscn1)N(CCCO)S(=O)(=O)c1cccs1 | -11.3 |
| Cc1cc(-c2cncnc2)nc(C2CCCN2S(C)(=O)=O)n1 (stereo unspecified) | -6.21 |
| Cc1ccc2c(c1)nc1n2[C@@H](CNC(=O)c2ccccn2)COC1 | 7.82 |
| CC(C)NC(=O)NC(C)c1nc(-c2ccccc2)cs1 (stereo unspecified) | -11.1 |
| COCc1nc2ncc3c(=O)n(-c4ccccc4OC)ccc3n2n1 | -8.17 |
| Cc1ccc(CC(=O)N2CCN(C(C)c3ccccc3F)CC2)cn1 (stereo unspecified) | -9.75 |
| Cc1cc(=O)n(CC(=O)NCC2CCCO2)c(-c2ccc(F)cc2)n1 (stereo unspecified) | -10.8 |
| COCCOc1cccc(CNC(=O)CN2CCN(C)CC2C)c1 (stereo unspecified) | -4.07 |
| CC(C)(C)NC(=O)CNc1ncc(Br)cn1 | 2.96 |
| Cc1cccc(C(C)C)c1NC(=O)CN(C)C(C)c1nccs1 (stereo unspecified) | -129 |
| CO[C@H]1CN(CC2CC2)[C@@H]2CCCO[C@H]12 | -118 |
| CC(C)c1nnc(NC(=O)NC2CCN(Cc3ccccc3)C2)s1 (stereo unspecified) | -11.2 |
| c1ncn(CC2CN(CCCOc3ccc4c(c3)OCO4)CCO2)n1 (stereo unspecified) | -1.85 |
| NC(=O)C(NC(=O)CCc1ccc(Cl)s1)c1ccccc1 (stereo unspecified) | 1.28 |
| O=C1NC2(Nc3ncccc31)C(=O)Nc1c2ccc(Cl)c1F (stereo unspecified) | 9.06 |
| Cc1cc(NCCc2nc(C)c[nH]2)nc(-c2ccccc2O)n1 | 1.5 |
| CC(C)(CNC(=O)C(C)(C)Oc1ccc2c(c1)CCCC2=O)C(N)=O | -2.25 |
| Cc1noc(C)c1CNC(=O)N1CCC(NS(C)(=O)=O)CC1 | -9.41 |

| Structure (SMILES) | cytotoxicity at 10 µM [%] |
| --- | --- |
| CN(Cc1cccc(OC(F)(F)F)c1)C(=O)Cc1ccon1 | -9.61 |
| CS(=O)(=O)N1CCO[C@@H]2CN(C(=O)COC3CCCC3)C[C@@H]2C1 | 7.04 |
| CS(=O)(=O)N1CCC(C(=O)Nc2nnc(C(F)(F)F)[nH]2)CC1 | 9.52 |
| c1ccc2cc(OCCN3CCOC(Cn4cncn4)C3)ccc2c1 (stereo unspecified) | 4.6 |
| O=C(NCC1CC1)C1CCC2(CN(C(=O)c3ccno3)C2)O1 (stereo unspecified) | -138 |
| COc1cccc(-c2nc(C)c(C(=O)N[C@@H](C)C(=O)O)s2)c1 | 6.51 |
| O=C(Cc1cnccn1)N1CCC(c2nccn2CC2CC2)CC1 | -7.54 |
| CC(C)[C@@H]1CN(Cc2cnc(C3CCCCC3)nc2)C[C@H]1N(C)C | -3.18 |
| NC(=O)c1csc(C(=O)N2CCCC(n3ccnc3)C2)c1 (stereo unspecified) | -2.07 |
| CN(C)c1cc(C2CCCN(S(=O)(=O)c3cn(C)cn3)C2)ccn1 (stereo unspecified) | -14.4 |
| c1csc(CN2CCCC3(COCCN(c4cnccn4)C3)C2)c1 (stereo unspecified) | -68.7 |
| Cc1nn(C)c(C)c1C1CCCN1C(=O)c1nccnc1N (stereo unspecified) | -3.08 |
| CCn1cc(CN2C[C@@H]3CC[C@H]2CN(C(=O)C2CCC2)C3)cn1 | 3.5 |
| CC(=O)N1[C@H](Cn2cncn2)C[C@@H]2CN(Cc3ccccn3)CC[C@@H]21 | 0.732 |
| Cc1c[nH]nc1C1CCCN(C(=O)Cn2cccn2)C1 (stereo unspecified) | -14.5 |
| CCCOCCCNc1nccc(-c2cn(C)nc2C)n1 | -10.5 |
| OCc1ccc(CNc2ccccc2CN2CCC(O)CC2)o1 | 1.85 |
| Cn1cccc1CN1CCC2(CCCN(C(=O)Cc3cccnc3)C2)C1 (stereo unspecified) | 7.17 |
| O=C(NC1CCCC1)c1cnn2c(-c3ccco3)ccnc12 | 10.2 |
